According to ChEMBL document CHEMBL3124924, “Bifunctional ethyl 2-amino-4-methylthiazole-5-carboxylate derivatives: synthesis and in vitro biological evaluation as antimicrobial and anticancer agents” (2014):
In brackets after ≈: the same amount, converted by molar mass. Activity calls are given as the source filed them. The rule behind the calls is not given here.

How the values were obtained:
Candida albicans = assay: Antifungal activity against Candida albicans ATCC 10231 assessed as growth inhibition at 1 mg/mL after 48 hrs by agar-cup diffusion method; assay type: functional; conditions: ATCC 10231, 48 h, read-out: DIZ
Method in brief: (§1)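 Agar-cup diffusion: 1 mL of 6 h broth culture seeded per 100 mL molten sterile agar at 45 °C and poured into plates. 8 mm cups cut, each filled with 0.1 mL of 1 mg/mL test solution. Incubated 37 °C for 24 h, 48 h for C. albicans. DMSO control per organism. Inhibition zone diameter in mm, mean of three measurements.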

Escherichia coli [1] = assay: Antibacterial activity against Escherichia coli ATCC 25922 assessed as growth inhibition at 1 mg/mL after 24 hrs by agar-cup diffusion method; assay type: functional; conditions: ATCC 25922, 24 h, read-out: DIZ; method in brief: as §1
U-251 = assay: Cytotoxicity against human U251 cells assessed as growth inhibition at 10 uM after 48 hrs by SRB assay; assay type: functional; conditions: U-251, 48 h, read-out: GI
Method in brief: (§2)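 NCI-60 one-dose primary screen run by the NCI Drug Evaluation Branch across the full 60-line panel. Single high-dose treatment with 48 h continuous drug exposure. Cell growth estimated by sulforhodamine B protein staining. Results given as percent growth of treated cells and expressed as percentage growth inhibition.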

SF-268 = assay: Cytotoxicity against human SF268 cells assessed as growth inhibition at 10 uM after 48 hrs by SRB assay; assay type: functional; conditions: SF-268, 48 h, read-out: GI; method in brief: as §2
PC-3 = assay: Cytotoxicity against human PC3 cells assessed as growth inhibition at 10 uM after 48 hrs by SRB assay; assay type: functional; conditions: PC-3, 48 h, read-out: GI; method in brief: as §2
UACC-62 = assay: Cytotoxicity against human UACC62 cells assessed as growth inhibition at 10 uM after 48 hrs by SRB assay; assay type: functional; conditions: UACC-62, 48 h, read-out: GI; method in brief: as §2
SK-MEL-2 = assay: Cytotoxicity against human SK-MEL-2 cells assessed as growth inhibition at 10 uM after 48 hrs by SRB assay; assay type: functional; conditions: SK-MEL-2, 48 h, read-out: GI; method in brief: as §2
LOX IMVI = assay: Cytotoxicity against human LOXIMVI cells assessed as growth inhibition at 10 uM after 48 hrs by SRB assay; assay type: functional; conditions: read-out: GI; method in brief: as §2
SN12C = assay: Cytotoxicity against human SN12C cells assessed as growth inhibition at 10 uM after 48 hrs by SRB assay; assay type: functional; conditions: read-out: GI; method in brief: as §2
SR = assay: Cytotoxicity against human SR cells assessed as growth inhibition at 10 uM after 48 hrs by SRB assay; assay type: functional; conditions: read-out: GI; method in brief: as §2
RPMI-8226 = assay: Cytotoxicity against human RPMI8226 cells assessed as growth inhibition at 10 uM after 48 hrs by SRB assay; assay type: functional; conditions: RPMI-8226, 48 h, read-out: GI; method in brief: as §2
K562 = assay: Cytotoxicity against human K562 cells assessed as growth inhibition at 10 uM after 48 hrs by SRB assay; assay type: functional; conditions: K562, 48 h, read-out: GI; method in brief: as §2
CCRF-CEM = assay: Cytotoxicity against human CCRF-CEM cells assessed as growth inhibition at 10 uM after 48 hrs by SRB assay; assay type: functional; conditions: read-out: GI; method in brief: as §2
IGROV-1 = assay: Cytotoxicity against human IGROV1 cells assessed as growth inhibition at 10 uM after 48 hrs by SRB assay; assay type: functional; conditions: IGROV-1, 48 h, read-out: GI; method in brief: as §2
T47D = assay: Cytotoxicity against human T47D cells assessed as growth inhibition at 10 uM after 48 hrs by SRB assay; assay type: functional; conditions: read-out: GI; method in brief: as §2
MDA-MB-468 = assay: Cytotoxicity against human MDA-MB-468 cells assessed as growth inhibition at 10 uM after 48 hrs by SRB assay; assay type: functional; conditions: MDA-MB-468, 48 h, read-out: GI; method in brief: as §2
SW-620 = assay: Cytotoxicity against human SW620 cells assessed as growth inhibition at 10 uM after 48 hrs by SRB assay; assay type: functional; conditions: SW-620, 48 h, read-out: GI; method in brief: as §2
HT-29 = assay: Cytotoxicity against human HT-29 cells assessed as growth inhibition at 10 uM after 48 hrs by SRB assay; assay type: functional; conditions: HT-29, 48 h, read-out: GI; method in brief: as §2
HCT-15 = assay: Cytotoxicity against human HCT15 cells assessed as growth inhibition at 10 uM after 48 hrs by SRB assay; assay type: functional; conditions: HCT-15, 48 h, read-out: GI; method in brief: as §2
HCT-116 = assay: Cytotoxicity against human HCT116 cells assessed as growth inhibition at 10 uM after 48 hrs by SRB assay; assay type: functional; conditions: HCT-116, 48 h, read-out: GI; method in brief: as §2
HCC 2998 = assay: Cytotoxicity against human HCC2998 cells assessed as growth inhibition at 10 uM after 48 hrs by SRB assay; assay type: functional; conditions: HCC 2998, 48 h, read-out: GI; method in brief: as §2
NCI-H522 = assay: Cytotoxicity against human NCI-H522 cells assessed as growth inhibition at 10 uM after 48 hrs by SRB assay; assay type: functional; conditions: NCI-H522, 48 h, read-out: GI; method in brief: as §2
NCI-H226 = assay: Cytotoxicity against human NCI-H226 cells assessed as growth inhibition at 10 uM after 48 hrs by SRB assay; assay type: functional; conditions: NCI-H226, 48 h, read-out: GI; method in brief: as §2
Aspergillus niger = assay: Antifungal activity against Aspergillus niger assessed as growth inhibition at 1 mg/mL after 24 hrs by agar-cup diffusion method; assay type: functional, organism-based; method in brief: as §1
Pseudomonas aeruginosa [2] = assay: Antibacterial activity against Pseudomonas aeruginosa ATCC 27853 assessed as growth inhibition after 48 hrs by two-fold serial dilution assay; assay type: functional; conditions: ATCC 27853, 48 h
Method in brief: (§3)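 Twofold serial broth dilution run on compounds giving inhibition zones of 13 mm or more. Organisms pre-grown in suitable broth at 37 °C, 24 h for bacteria and 48 h for fungi. Dilution series 200, 100, 50, 25, 12.5, 6.25. Each 5 mL tube inoculated with 0.1 mL and incubated 37 °C for 48 h. Tubes scored for presence or absence of growth.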

Escherichia coli [3] = assay: Bactericidal activity against Escherichia coli ATCC 25922 after 18 hrs; assay type: functional; conditions: ATCC 25922, 18 h
Method in brief: (§4)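 Continuation of the broth-dilution MIC test. A loopful from each tube without visible growth spread on a quarter of a Mueller-Hinton agar plate and incubated 18 h. Lowest concentration giving no growth on subculture taken as the MBC.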

Bacillus spizizenii [4] = assay: Bactericidal activity against Bacillus subtilis ATCC 6633 after 18 hrs; assay type: functional; conditions: ATCC 6633, 18 h; method in brief: as §4
Bacillus spizizenii [5] = assay: Antibacterial activity against Bacillus subtilis ATCC 6633 assessed as growth inhibition after 48 hrs by two-fold serial dilution assay; assay type: functional; conditions: ATCC 6633, 48 h; method in brief: as §3
Staphylococcus aureus [6] = assay: Bactericidal activity against Staphylococcus aureus ATCC 6538 after 18 hrs; assay type: functional; conditions: ATCC 6538, 18 h; method in brief: as §4
Staphylococcus aureus [7] = assay: Antibacterial activity against Staphylococcus aureus ATCC 6538 assessed as growth inhibition after 48 hrs by two-fold serial dilution assay; assay type: functional; conditions: ATCC 6538, 48 h; method in brief: as §3
Staphylococcus aureus [8] = assay: Antibacterial activity against Staphylococcus aureus ATCC 6538 assessed as growth inhibition at 1 mg/mL after 24 hrs by agar-cup diffusion method; assay type: functional; conditions: ATCC 6538, 24 h, read-out: DIZ; method in brief: as §1
Pseudomonas aeruginosa [9] = assay: Antibacterial activity against Pseudomonas aeruginosa ATCC 27853 assessed as growth inhibition at 1 mg/mL after 24 hrs by agar-cup diffusion method; assay type: functional; conditions: ATCC 27853, 24 h, read-out: DIZ; method in brief: as §1

| Structure (SMILES) | zone of inhibition at 1000 µg/mL (Candida albicans) [mm] | zone of inhibition at 1000 µg/mL (Escherichia coli [1]) [mm] | inhibition of growth at 10 µM (U-251) [%] | inhibition of growth at 10 µM (SF-268) [%] | inhibition of growth at 10 µM (PC-3) [%] | inhibition of growth at 10 µM (UACC-62) [%] | inhibition of growth at 10 µM (SK-MEL-2) [%] | inhibition of growth at 10 µM (LOX IMVI) [%] | inhibition of growth at 10 µM (SN12C) [%] | inhibition of growth at 10 µM (SR) [%] | inhibition of growth at 10 µM (RPMI-8226) [%] | inhibition of growth at 10 µM (K562) [%] | inhibition of growth at 10 µM (CCRF-CEM) [%] | inhibition of growth at 10 µM (IGROV-1) [%] | inhibition of growth at 10 µM (T47D) [%] | inhibition of growth at 10 µM (MDA-MB-468) [%] | inhibition of growth at 10 µM (SW-620) [%] | inhibition of growth at 10 µM (HT-29) [%] | inhibition of growth at 10 µM (HCT-15) [%] | inhibition of growth at 10 µM (HCT-116) [%] | other results |
| --- | --- | --- | --- | --- | --- | --- | --- | --- | --- | --- | --- | --- | --- | --- | --- | --- | --- | --- | --- | --- | --- |
| Cc1nc(NC(=O)Nc2ccccc2)sc1C(=O)NN | > 13 | > 13 | < 10 | < 10 | < 10 | 11.9 | 37.8 | 10.1 | < 10 | 25.8 | < 10 | < 10 | < 10 | < 10 | < 10 | < 10 | < 10 | < 10 | 9.63 | 10.5 | inhibition of growth at 10 µM (HCC 2998): 6.85%; inhibition of growth at 10 µM (NCI-H522): 63.4%; inhibition of growth at 10 µM (NCI-H226): 2.53%; growth inhibition (GI) (Aspergillus niger): inactive; MIC (Pseudomonas aeruginosa [2]): 50 µg/mL (≈ 172 µM); MBC (Escherichia coli [3]): 12.5 µg/mL (≈ 42.9 µM); MBC (Bacillus spizizenii [4]): 25 µg/mL (≈ 85.8 µM); MIC (Bacillus spizizenii [5]): 25 µg/mL (≈ 85.8 µM); MBC (Staphylococcus aureus [6]): 12.5 µg/mL (≈ 42.9 µM); MIC (Staphylococcus aureus [7]): 12.5 µg/mL (≈ 42.9 µM); zone of inhibition at 1000 µg/mL (Staphylococcus aureus [8]): > 13 mm; zone of inhibition at 1000 µg/mL (Pseudomonas aeruginosa [9]): > 13 mm |
| Cc1nc(NC(=O)NC2CCCCC2)sc1C(=O)NN | > 13 | > 13 | 2.59 | < 10 | < 10 | 10.2 | 29.3 | 7.54 | < 10 | < 10 | < 10 | < 10 | < 10 | 28 | < 10 | 3.73 | < 10 | 5.51 | 9.55 | 16.3 | inhibition of growth at 10 µM (HCC 2998): < 10%; inhibition of growth at 10 µM (NCI-H522): 99.5%; inhibition of growth at 10 µM (NCI-H226): < 10%; growth inhibition (GI) (Aspergillus niger): inactive; MIC (Pseudomonas aeruginosa [2]): 100 µg/mL (≈ 336 µM); MBC (Escherichia coli [3]): 100 µg/mL (≈ 336 µM); MBC (Bacillus spizizenii [4]): 100 µg/mL (≈ 336 µM); MIC (Bacillus spizizenii [5]): 100 µg/mL (≈ 336 µM); MBC (Staphylococcus aureus [6]): 50 µg/mL (≈ 168 µM); MIC (Staphylococcus aureus [7]): 25 µg/mL (≈ 84.1 µM); zone of inhibition at 1000 µg/mL (Staphylococcus aureus [8]): > 13 mm; zone of inhibition at 1000 µg/mL (Pseudomonas aeruginosa [9]): > 13 mm |
